From PubChem
In the library only some 1.6% were active in any assay of this set; here they are far more common.
RAD54 inh: blocks human RAD54 Holliday junction branch migration. FAM/BHQ fluorescence. 360,000 tested, 0.14% active. Q92698. inhibition, % at 10.4 µM. AID 602329;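 active means mean normalized replicate activity at least 40 and at least half of replicates scoring 40 or more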;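 further: inhibitors cause a drop in the FAM fluorescence signal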
Neddyl block: inhibitors of human cullin neddylation. P61081+Q13564. TR-FRET cullin neddylation, biochemical. calls only at 25 µM. 360,000 tested, 0.58% active; in the data active means inhibition above about 36%
Target sequence (P61081 whole entry, looked up): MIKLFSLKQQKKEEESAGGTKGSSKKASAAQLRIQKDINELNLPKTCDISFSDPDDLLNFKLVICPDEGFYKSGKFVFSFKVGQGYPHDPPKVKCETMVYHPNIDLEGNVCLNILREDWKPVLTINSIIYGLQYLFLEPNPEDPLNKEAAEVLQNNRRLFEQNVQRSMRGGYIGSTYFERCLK
Target sequence (Q13564 whole entry, looked up): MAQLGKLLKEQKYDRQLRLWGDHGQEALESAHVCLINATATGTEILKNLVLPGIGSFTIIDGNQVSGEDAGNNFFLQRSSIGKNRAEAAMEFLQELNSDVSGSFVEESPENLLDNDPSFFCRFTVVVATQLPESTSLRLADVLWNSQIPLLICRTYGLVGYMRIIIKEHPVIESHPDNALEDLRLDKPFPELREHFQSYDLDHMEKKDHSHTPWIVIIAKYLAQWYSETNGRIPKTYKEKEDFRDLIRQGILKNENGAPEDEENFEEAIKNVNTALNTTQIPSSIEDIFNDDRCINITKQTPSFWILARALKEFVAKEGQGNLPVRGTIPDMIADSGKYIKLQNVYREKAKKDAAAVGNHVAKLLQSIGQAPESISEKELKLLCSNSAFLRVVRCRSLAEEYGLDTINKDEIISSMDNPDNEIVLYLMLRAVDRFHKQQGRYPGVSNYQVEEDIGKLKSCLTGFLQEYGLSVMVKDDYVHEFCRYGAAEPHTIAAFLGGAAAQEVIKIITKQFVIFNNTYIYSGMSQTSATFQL
Apaf1 inhib: blocks human Apaf-1 apoptosome activity; O14727; reconstituted apoptosome caspase-3 activity, DEVD-Rh110 fluorescence; inhibition, % at 20 µM; 330,000 tested, 0.71% active; AID 489030; active means inhibition of at least 40% at 20 µM
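Material: cell-free apoptosome with Apaf-1, procaspase-3 and caspase-9; Buffer or medium: Hepes pH 7.5 with detergent and BSA; Reagent: cytochrome c trigger plus (Z-DEVD)2-Rh110 caspase-3 substrate; Times: compound with Apaf-1, dATP, procaspase-3 30 min, then 50 min reaction, room temperature; Technique: Rh110 fluorescence intensity.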
UBC13 polyUb: blocks human UBC13 polyubiquitin chain formation; inhibition, % at 20 µM; TR-FRET; 330,000 tested, 0.47% active; in the data active means inhibition above about 45%, passing the limit was not always enough
FID counter: displaces DNA intercalator in HCV helicase counter-screen | 290,000 tested, 0.17% active | inhibition, % at 7.9 µM | DNA fluorescent intercalator displacement, fluorescence; in the data active means inhibition above about 37%;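 further: higher means more ethidium bromide displaced from hairpin DNA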
RAD52 anneal inh: blocks human RAD52 DNA annealing | inhibition, % at 18.7 µM | recombinant RAD52 DNA annealing, FRET fluorescence | 360,000 tested, 0.46% active;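 active means every replicate showing at least 50% inhibition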
Neddyl inh conf: confirmation of human cullin neddylation inhibitors; shares compounds with Neddyl block; TR-FRET cullin neddylation biochemical assay; calls only at 25 µM; 1,800 tested, 13% active; AID 652217; in the data active means inhibition above about 40%;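 further: neddylation substrate is the cullin 1 ring ligase complex with SKP2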
Large screens that a line does not name were inactive (follow-up assays come after a bar, where shown).

COC(=O)[C@]1(CO)N=C(c2ccc(OCCCO)cc2)O[C@@H]1c1ccccc1CN=[N+]=[N-]	none (no result: Neddyl block, Apaf1 inhib, UBC13 polyUb, FID counter)
CN(C)C(=O)COC(=O)/C=C/c1cn(-c2ccccc2)nc1-c1cccs1	Neddyl block active (not shown: RAD54 inh)
COc1cc(/C=C/C(=O)NCc2ccccn2)cc(OC)c1OC	Neddyl block active | Neddyl inh conf inactive
Cc1cccc(C)c1NC(=O)C(c1ccncc1)n1c(=O)c(-c2ccccc2)nc2ccccc21 (stereo not drawn)	Neddyl block active (no result: RAD54 inh, Apaf1 inhib, UBC13 polyUb, FID counter) | Neddyl inh conf active
Nc1c(C(=O)Nc2ccc3c(c2)OCCO3)nnn1Cc1ccc(F)cc1	Neddyl block active (no result: FID counter) | Neddyl inh conf inactive
COc1ccc(/C=N/Nc2ncnc3c2[nH]c2ccccc23)c(OC)c1OC	none (no result: RAD52 anneal inh)
Cc1noc(C)c1S(=O)(=O)N(C)C[C@H]1OCCCC[C@H](C)Oc2ccc(NS(=O)(=O)c3ccc(F)cc3)cc2C(=O)N([C@H](C)CO)C[C@H]1C	none (no result: Neddyl block, Apaf1 inhib, UBC13 polyUb, FID counter, RAD52 anneal inh)
O=C(O)Cn1nc2c3c(cccc3c1=O)-c1ccccc1-2	Neddyl block active | Neddyl inh conf inactive
CCCc1cc(=O)n2[nH]c(-c3cc(OC)c(OC)c(OC)c3)nc2n1	Neddyl block active (no result: RAD52 anneal inh) | Neddyl inh conf inactive
C[C@@H]1CN([C@H](C)CO)C(=O)c2cc(NS(=O)(=O)c3cn(C)cn3)ccc2O[C@@H]1CN(C)Cc1ccc2c(c1)OCO2	none (no result: Neddyl block, Apaf1 inhib, UBC13 polyUb, FID counter)
COc1ccc(NC(=O)CSc2ncnc3c2nnn3-c2ccc(F)cc2)c(OC)c1	none
O=C(C[C@H]1CC[C@@H]2[C@H](COC[C@@H](O)CN2S(=O)(=O)c2ccccc2)O1)NCC1CCCCC1	RAD52 anneal inh 94 (no result: Neddyl block, Apaf1 inhib, UBC13 polyUb, FID counter)
CC(C)NC(=O)Nc1ccc2c(c1)C(=O)N([C@@H](C)CO)C[C@H](C)[C@@H](CN(C)Cc1ccc3c(c1)OCO3)OCCCC[C@H](C)O2	none (no result: Neddyl block, Apaf1 inhib, UBC13 polyUb, FID counter, RAD52 anneal inh)
Cc1c(OC(C)C(=O)NCc2ccccn2)ccc2c3c(c(=O)oc12)CCC3 (stereo not drawn)	Neddyl block active | Neddyl inh conf active
CCN(CC)c1ccc2c(O)cc(=O)oc2c1	Neddyl block active (no result: RAD54 inh) | Neddyl inh conf inactive
CCC(C)NC(=O)c1ccc2nc(-c3ccc(OC)c(OC)c3)c(-c3ccc(OC)c(OC)c3)nc2c1 (stereo not drawn)	none
O=C(N/N=C/c1nn(-c2ccccc2)cc1-c1ccccc1)c1ccncc1	Neddyl block active (no result: RAD54 inh, RAD52 anneal inh) | Neddyl inh conf inactive
COc1cc2c(cc1OC)-c1cc(NCc3ccccn3)nc(=O)n1CC2	Neddyl block active (no result: RAD52 anneal inh) | Neddyl inh conf active
COCCn1nnnc1CN(Cc1cccnc1)Cc1cc2cc(OC)ccc2[nH]c1=O	Neddyl block active (no result: Apaf1 inhib, UBC13 polyUb, RAD52 anneal inh) | Neddyl inh conf inactive
CC(C)Nc1ncnc2c1ncn2[C@H]1CN(Cc2ccco2)C[C@@H](CO)O1	none (no result: Apaf1 inhib, UBC13 polyUb, FID counter)
O=C(C[C@H]1C=C[C@@H](NC(=O)c2cccnc2)[C@@H](CO)O1)NCc1ccncn1	none (no result: RAD54 inh, Neddyl block, Apaf1 inhib, UBC13 polyUb, FID counter)
C=CCc1cccc(/C=N/NC(=O)CNc2ccccc2OC)c1O	none
C[C@H]1CN([C@@H](C)CO)C(=O)c2cccc(NC(=O)c3ccc(-c4nccs4)cc3)c2O[C@H]1CN(C)S(=O)(=O)c1cn(C)cn1	none (no result: Neddyl block, Apaf1 inhib, UBC13 polyUb, FID counter)
O=C(C[C@H]1CC[C@H]2[C@@H](COC[C@H](O)CN2S(=O)(=O)c2ccccc2)O1)NCC1CCCCC1	RAD52 anneal inh 83 (no result: Neddyl block, Apaf1 inhib, UBC13 polyUb, FID counter)
Nc1c2c(nc3ccccc13)CCCC2	none
O=C(c1cccnc1)N1CCCCN2[C@@H](CO)[C@@H](c3ccc(C#Cc4ccccc4)cc3)[C@@H]2C1	none (no result: Neddyl block, Apaf1 inhib, UBC13 polyUb, FID counter)
O=C(C[C@@H]1C[C@@H]2c3cc(NC(=O)NC4CCCC4)ccc3O[C@@H]2[C@@H](CO)O1)NCc1ccc(Cl)cc1	none (no result: Neddyl block, Apaf1 inhib, UBC13 polyUb, FID counter)
Nc1ccc(-c2cc3ccccc3c(=O)o2)cc1	Neddyl block active (no result: FID counter) | Neddyl inh conf inactive
COc1cccc(N=c2oc3cc(O)ccc3cc2C(=O)NCC2CCCO2)c1 (stereo not drawn)	Neddyl block active | Neddyl inh conf inactive
CCOc1ccc2[nH]c(=O)c(CN(CCO)C(=O)CC)cc2c1	Neddyl block active (no result: RAD52 anneal inh) | Neddyl inh conf active
COc1ccc2c3c([nH]c2c1)[C@H](CO)N(C(=O)C1CCC1)CC31CCN(C)CC1	none (no result: RAD54 inh, Neddyl block, Apaf1 inhib, UBC13 polyUb, FID counter)
CCSc1nc(-c2ccccc2)c(-c2ccccc2)n1CC(O)CO (stereo not drawn)	Neddyl block active (no result: RAD54 inh) | Neddyl inh conf inactive
O=C(NCCc1ccccc1)c1ccc2c(=O)[nH]c3c(C(=O)NCC4CCCO4)sc(=S)n3c2c1 (stereo not drawn)	FID counter 49
O=C1C2CC3N1CCC31c3ccccc3-n3c1c2ccc3=O (stereo not drawn)	Neddyl block active (no result: RAD54 inh, Apaf1 inhib, UBC13 polyUb, FID counter) | Neddyl inh conf active
CCCCN(C)C1=Nc2cccc3cccc1c23	Neddyl block active (no result: RAD52 anneal inh) | Neddyl inh conf inactive
CN(C)c1ccc(/C=C/c2c([N+](=O)[O-])c(=O)n(C)c(=O)n2C)cc1	Neddyl block active | Neddyl inh conf inactive
Nc1nc2ccccc2nc1N	Neddyl block active (no result: RAD52 anneal inh) | Neddyl inh conf active
CC(C)(C)c1ccc(C(=O)Nc2cccc3c(=O)[nH][nH]c(=O)c23)cc1	none (not shown: Neddyl block, Apaf1 inhib, UBC13 polyUb, RAD52 anneal inh)
COc1ccc(CN2CCc3c([nH]c4ccccc34)C2)cc1Br	Neddyl block active | Neddyl inh conf inactive
COCC(=O)N1[C@@H]2c3cccc(=O)n3C[C@@H]2[C@@H](CO)[C@@H]1C(=O)NCc1ccccc1Cl	none (no result: RAD54 inh, Neddyl block, Apaf1 inhib, UBC13 polyUb, FID counter)
COc1cccc(NC(=S)N(CCCN2CCCC2)Cc2cccn2Cc2ccc(Cl)cc2)c1	FID counter 37
CC1(C)Oc2cc3oc(-c4cc(O)cc(O)c4)cc3cc2CC1O (stereo not drawn)	Neddyl block active (no result: FID counter) | Neddyl inh conf inactive
Cc1c(CCC(=O)NCCCn2ccnc2)c(=O)oc2c(C)c3occ(C(C)(C)C)c3cc12	FID counter 38
Cc1cccc(-n2ncc3c(NCc4ccccn4)ncnc32)c1	Neddyl block active (no result: RAD52 anneal inh) | Neddyl inh conf inactive
Cc1nc2cc(F)ccc2n1C1CCN(C(=O)c2c(F)cccc2F)CC1	Neddyl block active (no result: RAD54 inh) | Neddyl inh conf inactive
C[C@@H]1CN([C@H](C)CO)C(=O)c2cc(NC(=O)Nc3ccc(F)cc3)ccc2O[C@@H](C)CCCCO[C@H]1CN(C)C(=O)NC1CCCCC1	none (no result: Neddyl block, Apaf1 inhib, UBC13 polyUb, FID counter)
O=C(NCCN1CCOCC1)c1c(O)nc2ccccn2c1=O	none
CO[C@H]1CN(C)C(=O)c2cc(NC(=O)NC3CCCCC3)ccc2OC[C@@H](C)N(C(C)=O)C[C@@H]1C	none (no result: Neddyl block, Apaf1 inhib, UBC13 polyUb, FID counter, RAD52 anneal inh)
CC(=O)c1c(C)[nH]c(C(=O)COc2ccc3ccc(=O)oc3c2)c1C	Neddyl block active (no result: RAD54 inh, FID counter) | Neddyl inh conf inactive
O=C(O)Cn1c(=O)c(-c2ccccc2)nc2ccccc21	Neddyl block active
CC(C)(C)n1nnnc1C(c1cc2cc3c(cc2[nH]c1=O)OCCO3)N1CCSCC1 (stereo not drawn)	Neddyl block active (not shown: RAD54 inh, RAD52 anneal inh)
O=C(C[C@@H]1C[C@H]2c3cc(NC(=O)Cc4ccncc4)ccc3O[C@H]2[C@@H](CO)O1)NCCN1CCCCC1	none (no result: Neddyl block, Apaf1 inhib, UBC13 polyUb, FID counter)
O=C(c1cccnc1)N1CC2(C1)[C@H](c1ccccc1)[C@H](CO)N2CC1CC1	none (no result: RAD54 inh, Neddyl block, Apaf1 inhib, UBC13 polyUb, FID counter)
COCC(C)NC(=O)c1ccc2nc(-c3ccccc3)c(-c3ccccc3)nc2c1 (stereo not drawn)	Neddyl block active | Neddyl inh conf active
